Data reported in ChEMBL document CHEMBL4270526, “A novel NAE/UAE dual inhibitor LP0040 blocks neddylation and ubiquitination leading to growth inhibition and apoptosis of cancer cells” (Eur J Med Chem, 2018).

Columns and labels:
[1] = tested on: AGS; test: Synergistic antiproliferative activity against human AGS cells assessed as combination index constant at 1.25 uM after 48 hrs in presence of 10 nM BTZ by CCK8 assay; type: functional
Summary of the method: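 AGS cells at 6×10^3/well attached for 12 h, then exposed for 48 h to compound, bortezomib, or both at set concentrations. CCK-8 added for 4 h, then OD read at 450 nm. Inhibition rates E used for q = E(combo)/(E1+E2−E1×E2). Triplicate experiments.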

[2] = tested on: AGS; test: Induction of apoptosis in human AGS cells assessed as early apoptotic cells at 4 uM after 36 hrs by Annexin-V-FITC/propidium iodide staining based flow cytometry (reference value: 4.44%); type: functional
[3] = tested on: AGS; test: Cell cycle arrest in human AGS cells assessed as accumulation at G1 phase at 4 uM after 4 to 48 hrs by propidium iodide staining based flow cytometry (reference value: 22.82%); type: functional
Summary of the method: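 AGS cells seeded at 1 × 10^5/well and attached 24 h at 37 °C, 5% CO2. Exposed to 4 μM compound for varying times, then fixed in 70% ethanol at −20 °C overnight. Stained with PI/RNase buffer 15–20 min in the dark; 20000 cells per sample read by flow cytometry (488 nm excitation, FL-3 630 nm). Three repeats.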

[4] = target: NEDD8 activating enzyme (Homo sapiens) (UniProt Q8TBC4+Q13564); test: Inhibition of NAE in human AGS cells assessed as reduction in Uba3-NEDD8 conjugation level after 24 hrs by Western blot analysis; type: cell-based
Summary of the method: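 AGS cells given 2, 4, 6, 8 or 10 μM compound or 0.1% DMSO for 24 h, washed in ice-cold PBS and lysed in RIPA on ice. Equal protein loads run by SDS-PAGE: non-reducing for NEDD8/SUMO/Ub conjugates, reducing for p27, NRF2, CDT1 and cleaved caspase-3. Blotted to PVDF with primary antibody overnight at 4 °C and HRP secondary, ECL detection, densitometry. Three repeats.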

[5] = Selectivity index, ratio of IC50 for HUVEC to IC50 for human AGS cells; type: toxicity; details: HUVEC versus AGS cells, read-out: Ratio IC50
[6] = Hemolytic activity against rabbit erythrocytes assessed as hemolysis at 100 uM measured after 1 hr; type: ADME, cell-based, Oryctolagus cuniculus, Erythrocyte; details: read-out: Activity
Summary of the method: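 Rabbit erythrocytes pelleted at 3000 rpm for 10 min, washed twice and resuspended in PBS. Mixed 1:1 with 200 μM compound solution in PBS, 1 h at 37 °C. PBS served as 0% and 1% Triton X-100 as 100% hemolysis. After centrifugation, supernatant hemoglobin read at 540 nm; % hemolysis calculated relative to the Triton and PBS controls.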

Compound: O=c1cc(-c2ccc(-c3ccccc3)cc2)c2ccc(N3CCC(NCCc4ccccc4)CC3)cc2o1
- CI [1]: 1.75
- Activity [2]: 7.77%
- Activity [3]: 48.88%
- inhibition [4]: Dose-dependent effect
- selectivity ratio [5]: 14 to 18
- hemolysis at 1 h, 100 µM [6]: < 10%
